# Calls of active or inactive are those of the source. No cut-off for these calls is given here.
# Tests used:
# [1] = Drug metabolism in human hepatocytes assessed as 3-(7-methyl-5-(1-methyl-5-(5-(trifluoromethyl)pyridin-2-yl)-1H-pyrazol-4-yl)imidazo[1,5-f][1,2,4]triazin-4-ylamino)propanoic acid formation at 1 to 50 uM after 1 hr by LC-MS/MS analysis; format: ADME, cell-based, Hepatocyte
# Outline: (§1)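 Rat, dog or human liver microsomes or hepatocytes (P450 0.35–0.5 µM final) incubated with compound at 1, 10 or 50 µM in 100 mM phosphate buffer with 1 mM NADP regenerating system, 37°C for 1 h; quenched with 4 volumes acetonitrile, centrifuged, supernatant evaporated, reconstituted in 5% aqueous acetonitrile and analysed by reversed-phase LC.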
# [2] = Plasma clearance in beagle dog at 0.3 mg/kg, iv by LC-MS/MS analysis; format: ADME, organism-based, Canis lupus familiaris
# Outline: (§2)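 Single iv dose to male Wistar-Han rats (1 mg/kg) or dogs (0.3 mg/kg), given as a solution in 20% (w/v) SBECD with HCl. Dose volume 1 mL/kg in rats and 0.4 mL/kg in dogs. Blood taken by carotid artery cannula from 2 min to 24 h into K2EDTA (rat) or K3EDTA (dog) tubes. Plasma analysed by LC-MS/MS with positive electrospray after acetonitrile precipitation with internal standard.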
# [3] = Apparent intrinsic clearance in human liver microsomes; format: ADME, microsome; conditions: read-out: CLH(app)
# [4] = test system: Canis familiaris; experiment: Toxicity in dog assessed as effect on vasculature up to 15 mg/kg/day, po for 14 days by microscopic method; format: organism-based, Canis lupus familiaris; conditions: in vivo, 336 h
# [5] = biological target: T1, Cytochrome P450 1A2 (Homo sapiens, UniProt P05177); experiment: Induction of CYP1A2 (unknown origin); format: ADME
# T1 sequence (P05177 whole entry): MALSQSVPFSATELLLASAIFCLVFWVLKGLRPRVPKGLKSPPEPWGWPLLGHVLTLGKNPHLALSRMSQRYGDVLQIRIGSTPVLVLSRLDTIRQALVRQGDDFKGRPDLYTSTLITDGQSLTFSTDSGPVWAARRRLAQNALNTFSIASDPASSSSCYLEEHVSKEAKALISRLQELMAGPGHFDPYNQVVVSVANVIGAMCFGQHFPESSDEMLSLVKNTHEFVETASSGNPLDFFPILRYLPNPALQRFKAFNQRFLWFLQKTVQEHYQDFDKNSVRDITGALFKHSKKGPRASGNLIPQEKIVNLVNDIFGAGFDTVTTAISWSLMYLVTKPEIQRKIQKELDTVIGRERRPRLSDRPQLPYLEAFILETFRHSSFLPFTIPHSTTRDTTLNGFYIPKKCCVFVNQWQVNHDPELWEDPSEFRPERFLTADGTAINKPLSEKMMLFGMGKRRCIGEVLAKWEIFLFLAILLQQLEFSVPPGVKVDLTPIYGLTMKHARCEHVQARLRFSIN
# [6] = test system: Rattus norvegicus; experiment: Reversal of ketamine-induced working memory deficit in Long Evans rat at 0.032 to 0.32 mg/kg, sc by radial arm maze assay
# [7] = test system: Liver; experiment: Drug metabolism in human liver microsomes assessed as 3-(7-methyl-5-(1-methyl-5-(5-(trifluoromethyl)pyridin-2-yl)-1H-pyrazol-4-yl)imidazo[1,5-f][1,2,4]triazin-4-ylamino)propanoic acid formation at 1 to 50 uM after 1 hr by LC-MS/MS analysis; format: ADME, microsome; outline: as §1
# [8] = test system: Rattus norvegicus; experiment: Reversal of MK-801-induced disruption of low frequency cortical delta oscillation in Sprague-Dawley rat brain at 0.1 mg/kg, iv up to 55 mins by electrophysiology method; format: functional, organism-based
# [9] = Tmax in Wistar Han rat at 5 mg/kg, po administered via gavage by LC-MS/MS analysis; format: ADME, organism-based; conditions: in vivo
# [10] = species: Mus musculus; experiment: Effect on cAMP level in CD-1 mouse brain striatum by immunoassay; format: functional
# Outline: (§3)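 CD-1 mice dosed SC (solution in 20% SBE-β-CD with 2 molar equivalents 1N HCl, 1 mL/kg); euthanized by focused microwave irradiation of brain; cortex, striatum, hippocampus homogenized in 0.5 N HCl, centrifuged; cyclic nucleotides in supernatant by enzyme immunoassay. Unbound brain exposure from satellite animals; dose-response and time-course data combined with linear model; one-way ANOVA with Fisher's PLSD.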
# [11] = Intrinsic clearance in human hepatocytes; format: ADME, cell-based, Hepatocyte; conditions: read-out: CLH
# [12] = test system: Rattus norvegicus; experiment: Reversal of MK-801-induced disruption of low frequency cortical delta oscillation in Sprague-Dawley rat brain at 0.03 mg/kg, iv in early time point measured up to 55 mins by electrophysiology method; format: functional, organism-based
# [13] = species: Rattus norvegicus; experiment: Toxicity in rat assessed as effect on vasculature up to 1 month by microscopic method; conditions: in vivo
# [14] = Terminal half life in Wistar Han rat at 1 mg/kg, iv by LC-MS/MS analysis; format: ADME, organism-based; conditions: in vivo, read-out: beta t1/2 (converted); outline: as §2
# [15] = Oral bioavailability in Wistar Han rat at 5 mg/kg administered via gavage by LC-MS/MS analysis; format: ADME, organism-based; conditions: in vivo
# [16] = biological target: Cytochrome P450 2C9 (Homo sapiens, UniProt P11712); experiment: Inhibition of recombinant human CYP2C9; format: ADME; conditions: recombinant enzyme
# [17] = species: Mus musculus; experiment: Increase in cGMP level in CD-1 mouse brain striatum by immunoassay; format: functional
# Outline: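 CD-1 mice given compound; brains fixed by focused microwave irradiation, and cortex, striatum and hippocampus dissected and homogenized in 0.5 N HCl, then centrifuged. cGMP in the supernatant measured by enzyme immunoassay. Unbound brain concentration taken from satellite animals. Dose-response and time-course data combined, and a linear Cbu–cGMP model fitted. The Cbu E50 is the projected Cbu giving a 50% rise in cGMP. Statistics by one-way ANOVA with Fisher's PLSD, p<0.05.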
# [18] = species: Mus musculus; experiment: Effect on cAMP level in CD-1 mouse brain hippocampus by immunoassay; format: functional; outline: as §3
# [19] = Oral bioavailability in beagle dog at 5 mg/kg administered via gavage by LC-MS/MS analysis; format: ADME, organism-based, Canis lupus familiaris; conditions: in vivo
# [20] = test system: Mus musculus; experiment: In vivo effect on phosphorylated CREB level in CD-1 mouse brain striatum by immunoassay; format: functional, organism-based
# [21] = Ratio of unbound brain concentration to unbound plasma concentration in iv or sc dosed Wistar Han rat; format: ADME, organism-based; conditions: brain and plasma, read-out: K(p,uu,brain)
# Outline: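 Compound given sc to mice, iv and/or sc to rats, po to dogs and sc to monkeys; sc doses as a solution in 20% SBE-BCD + 2 molar equiv 1N HCl. Plasma, whole brain and CSF taken at matched times from 2 min to 24 h and quantified by LC-MS/MS. Fraction unbound in plasma and brain homogenate (diluted 4-fold, dilution factor 5 applied) by 6 h equilibrium dialysis against phosphate buffer at 37°C.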
# [22] = Drug metabolism in rat hepatocytes assessed as 1-(7-methyl-5-(1-methyl-5-(5-(trifluoromethyl)pyridin-2-yl)-1H-pyrazol-4-yl)imidazo[1,5-f][1,2,4]triazin-4-yl)azetidin-3-ol formation at 1 to 50 uM after 1 hr by LC-MS/MS analysis; format: ADME, cell-based, Hepatocyte; outline: as §1
# [23] = species: Rattus norvegicus; experiment: Cardiotoxicity in rat up to 1 month by microscopic method; format: toxicity
# [24] = AUC (0 to infinity) in beagle dog at 5 mg/kg, po administered via gavage by LC-MS/MS analysis; format: ADME, organism-based, Canis lupus familiaris; set-up: dose 5 mg/kg, route oral, time infinity; conditions: in vivo
# Cytochrome P450 2C9, sequence (P11712 whole entry): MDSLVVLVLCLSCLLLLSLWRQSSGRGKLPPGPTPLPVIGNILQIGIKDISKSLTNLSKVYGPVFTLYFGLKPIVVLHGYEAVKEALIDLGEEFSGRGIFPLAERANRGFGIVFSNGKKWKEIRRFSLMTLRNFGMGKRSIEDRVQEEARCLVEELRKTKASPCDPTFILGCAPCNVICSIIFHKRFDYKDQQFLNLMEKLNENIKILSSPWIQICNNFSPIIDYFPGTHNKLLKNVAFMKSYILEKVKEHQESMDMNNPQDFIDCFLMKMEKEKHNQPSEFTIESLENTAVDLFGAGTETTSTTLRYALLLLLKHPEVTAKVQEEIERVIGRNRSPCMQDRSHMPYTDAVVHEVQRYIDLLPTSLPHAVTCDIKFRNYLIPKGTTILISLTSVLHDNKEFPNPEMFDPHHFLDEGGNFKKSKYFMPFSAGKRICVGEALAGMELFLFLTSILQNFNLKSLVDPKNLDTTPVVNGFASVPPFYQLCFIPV
smiles,measurement,setting,value
Cc1nc(-c2cnn(C)c2-c2ccc(C(F)(F)F)cn2)c2c(N3CCC3)ncnn12 [PF-05180999],Drug metabolism,[1],Metabolite_Detected
same,clearance,[2],12.3 mL/min/kg
same,CLint scaled,[3],52 mL/min/kg
same,Activity,[4],Non-Toxic
same,Activity,[5],Not Active
same,Activity,[6],Active
same,Drug metabolism,[7],Metabolite_Detected
same,Activity,[8],Active
same,Tmax,[9],4.8 min
same,Activity,[10],inactive
same,CLint scaled,[11],44 mL/min/kg
same,Activity,[12],Active
same,Activity,[13],Non-Toxic
same,half-life,[14],66 min
same,bioavailability,[15],44%
same,inhibition (INH),[16],Not Active
same,Activity,[17],Dose-dependent effect
same,Activity,[18],inactive
same,bioavailability,[19],57%
same,Activity,[20],inactive
same,Kp uu,[21],0.71
same,Drug metabolism,[22],Metabolite_Detected
same,Activity,[23],Non-Toxic
same,AUC(0-inf),[24],4120 ng·h/mL

# Reference: ChEMBL document CHEMBL4024790 (J Med Chem, 2018)
